Experimental data taken from ChEMBL document CHEMBL2434894, “Pyranoxanthones: Synthesis, growth inhibitory activity on human tumor cell lines and determination of their lipophilicity in two membrane models” (Eur J Med Chem, 2013).
In brackets after ≈: the same amount, converted by molar mass.

Columns and labels:
[1] = Partition coefficient, log Kp of the compound in micelle-HEPES buffer at pH 7.4; format: physicochemical
[2] = Cytotoxicity against human A375-C5 cells after 48 hrs by SRB assay; format: functional; settings: A375-C5, 48 h
Method in brief: (§1)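 Cells kept in RPMI-1640 with 5% heat-inactivated FBS at 37 °C and 5% CO2, used in exponential growth at >90% viability (Trypan blue). Seeded per well: MCF-7 and NCI-H460 5 × 10³, A375-C5 7.5 × 10³, HL-60 1 × 10⁴. After 24 h, serial dilutions (0–150, where possible) were given for 48 h; DMSO ≤0.25%. Plates were TCA-fixed (10% adherent, 16.7% HL-60), SRB-stained and read at 510 nm. GI50 taken from curves; mean ± SE, ≥3 experiments; doxorubicin as positive control.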

MCF7 = assay: Cytotoxicity against human MCF7 cells after 48 hrs by SRB assay; format: functional; settings: MCF7, 48 h; method in brief: as §1
[3] = Partition coefficient, log Kp of the compound in liposome-HEPES buffer at pH 7.4; format: physicochemical; settings: artificial membrane
NCI-H460 = assay: Cytotoxicity against human NCI-H460 cells after 48 hrs by SRB assay; format: functional; settings: NCI-H460, 48 h; method in brief: as §1
HL-60 = assay: Cytotoxicity against human HL60 cells after 48 hrs by SRB assay; format: functional; settings: HL-60, 48 h; method in brief: as §1
L1210 = assay: Cytotoxicity against mouse L1210 cells; format: functional, cell-based
NCI-H187 = assay: Cytotoxicity against human NCI-H187 cells; format: functional, cell-based
KB = assay: Cytotoxicity against human KB cells; format: functional, cell-based
[4] = Cytotoxicity against human BC1 cells; format: functional, cell-based
[5] = Cytotoxicity against Drosophila melanogaster S2 cells; format: functional, cell-based
HCT-116 = assay: Cytotoxicity against human HCT116 cells; format: functional, cell-based
SGC-7901 = assay: Cytotoxicity against human SGC7901 cells; format: functional, cell-based
SMMC-7721 = assay: Cytotoxicity against human SMMC7721 cells; format: functional, cell-based

Row | Structure (SMILES) | log Kp [1] | log Kp [3] | GI50 [2] [µM] | GI50 (MCF7) [µM] | GI50 (NCI-H460) [µM] | GI50 (HL-60) [µM] | other results
1 | COc1c2c(cc3c(=O)c4ccccc4oc13)C=CC(C)(C)O2 | 3.83 | 3.88 | > 150 | > 150 | > 150 |  | 
2 | CC1(C)C=Cc2ccc3c(=O)c4ccccc4oc3c2O1 | 3.5 | 3.42 | 6.2 | 13.3 | 32.9 | 3.2 | 
3 | CC1(C)C=Cc2c(ccc3oc4ccccc4c(=O)c23)O1 | 4.1 | 4.14 | 37.9 | 50.9 | 44.5 | 36.7 | 
4 | CC1(C)C=Cc2c(cc3c(=O)c4ccccc4oc3c2O)O1 | 3.29 | 3.06 | > 150 | 108 | > 150 | > 70 | 
5 | CC1(C)C=Cc2cc(O)c3c(=O)c4ccccc4oc3c2O1 | 4.08 |  | > 100 |  |  | 6.4 | 
6 | CC1(C)C=Cc2c(cc(O)c3c(=O)c4ccccc4oc23)O1 | 4.02 |  |  | > 150 | > 150 |  | 
7 | COc1cc(OC)c2c(=O)c3c(O)c4c(c(OC)c3oc2c1OC)OC(C)(C)C=C4 |  |  |  |  |  |  | IC50 (L1210): 3.51 µg/mL (≈ 8.47 µM)
8 | COc1ccc2c(=O)c3c(OC)c4c(c(OC)c3oc2c1OC)OC(C)(C)C=C4 |  |  |  |  |  |  | IC50 (L1210): 4.23 µg/mL (≈ 10.6 µM)
9 | CC(C)=CCc1c(O)cc2oc3cc(O)c4c(c3c(=O)c2c1O)CCC(C)(C)O4 |  |  |  |  |  |  | IC50 (NCI-H187): 3.9 µg/mL (≈ 9.84 µM); IC50 (KB): 3.9 µg/mL; IC50 [4]: 3.9 µg/mL (≈ 9.84 µM)
10 | CC1(C)CCc2cc3oc4cc(O)cc(O)c4c(=O)c3c(O)c2O1 |  |  |  |  |  |  | IC50 [5]: 6.3 µg/mL (≈ 19.2 µM)
11 | CC(C)=CCc1c2c(c3oc4cc(O)c(O)cc4c(=O)c3c1O)C=CC(C)(C)O2 [CUDRATRICUXANTHONE] |  |  |  |  |  |  | IC50 (HCT-116): 4.1 µM; IC50 (SGC-7901): 4.1 µM; IC50 (SMMC-7721): 4.1 µM
12 | COc1cccc2c1C(=O)c1c(O)c3c(c(O)c1C2=O)C[C@@](O)(C(=O)CO)C[C@@H]3O[C@H]1C[C@H](N)[C@H](O)[C@H](C)O1 [DOXORUBICIN] |  |  |  |  |  | 0.028 | 
13 | COc1c(O)cc2c(=O)c3c(O)c4c(cc3oc2c1CC=C(C)C)OC(C)(C)C=C4 [MANGLEXANTHONE] |  |  |  |  |  |  | IC50 (KB): 1.9 µM

More lines, main results first:

Row | log Kp [1] | log Kp [3] | Structure (SMILES) | GI50 [2] [µM] | GI50 (MCF7) [µM] | GI50 (NCI-H460) [µM] | GI50 (HL-60) [µM] | other results
14 | 4.27 |  | CC1(C)CCc2c(cc(O)c3c(=O)c4ccccc4oc23)O1 |  |  |  |  | 
15 | 4.15 | 4.17 | CC1(C)C=Cc2cc3oc4ccccc4c(=O)c3c(O)c2O1 | 29.6 | 39.6 | 31.7 | 38.9 | 
16 | 3.88 | 3.96 | CC1(C)CCc2cc3oc4ccccc4c(=O)c3c(O)c2O1 | > 150 | > 150 | > 150 | 26.1 | 
17 | 4.07 | 3.94 | COc1c2c(cc3c(=O)c4ccccc4oc13)OC(C)(C)C=C2 |  |  |  | 11.8 | 
18 | 3.88 | 3.92 | COc1c2c(cc3c(=O)c4ccccc4oc13)OC(C)(C)CC2 | 42.5 | 45.1 | 47.3 | 31.8 | 
19 | 3.76 | 3.54 | COc1c2c(cc3oc4ccccc4c(=O)c13)C=CC(C)(C)O2 | 47.4 |  | 42.9 | 9.6 | 
20 | 3.33 | 3.32 | COc1cc2c(c3oc4ccccc4c(=O)c13)OC(C)(C)C=C2 | 69.5 |  |  | 9.6 | 
21 | 3.58 | 3.09 | COc1c2c(cc3oc4ccccc4c(=O)c13)CCC(C)(C)O2 | > 150 |  | > 150 | 37.6 | 
22 | 3.46 | 3.08 | COc1cc2c(c3oc4ccccc4c(=O)c13)OC(C)(C)CC2 | > 100 | > 100 |  | 30.9 | 
23 | 4.28 |  | CC1(C)CCc2cc(O)c3c(=O)c4ccccc4oc3c2O1 | > 50 | > 50 | > 50 | > 50 | 
24 | 4.06 |  | CC1(C)C=Cc2c(cc3oc4ccccc4c(=O)c3c2O)O1 |  | > 150 | > 150 |  | 
25 | 4.32 |  | CC1(C)CCc2c(cc3oc4ccccc4c(=O)c3c2O)O1 |  |  |  |  | 
